Results published in ChEMBL document CHEMBL4400546, “A Cinchona Alkaloid Antibiotic That Appears To Target ATP Synthase in Streptococcus pneumoniae” (J Med Chem, 2019).
≈ marks a conversion by molar mass, not a printed value.

What was measured:
[1] = AUCt in ICR mouse at 25 mg/kg, po via bolus administration by LC-MS/MS analysis; format: ADME, organism-based; conditions: in vivo
How it was run: (§1)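 Single-dose PK in male ICR mice, bolus p.o. 25 mg/kg or i.v. 2.5 mg/kg. Plasma concentration followed over time, n = 3. Parameters derived by noncompartmental analysis of the concentration–time curves. Oral bioavailability calculated from AUC.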

[2] = Cmax in ICR mouse at 2.5 mg/kg, iv by LC-MS/MS analysis; format: ADME, organism-based; parameters: dose 2.5 mg/kg, route intravenous; conditions: in vivo; how it was run: as §1
[3] = Tmax in ICR mouse at 2.5 mg/kg, iv by LC-MS/MS analysis; format: ADME, organism-based; conditions: in vivo
How it was run: (§2)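 Male ICR mice, single i.v. bolus at 2.5 mg/kg. Serum concentration-time curves (n = 3) analysed noncompartmentally to give Tmax and steady-state volume of distribution.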

[4] = Drug level in ICR mouse liver microsomes treated with 6-Cyclobutoxy-(R)-4-[((1S,2S,4S,5Z)-5-ethylidene-1-azabicyclo-[2.2.2]octan-2-yl)hydroxymethyl]quinoline at 10 uM preincubated with NADPH for 10 mins and measured after 90 mins by LC-MS/MS analysis; format: ADME, Microsome; conditions: 1.5 h
[5] = Elimination half life in ICR mouse at 2.5 mg/kg, iv by LC-MS/MS analysis; format: ADME, organism-based; conditions: in vivo, read-out: beta t1/2 (converted); how it was run: as §1
[6] = AUCt in ICR mouse at 2.5 mg/kg, iv by LC-MS/MS analysis; format: ADME, organism-based; conditions: in vivo; how it was run: as §1
[7] = Cytotoxicity against human HepG2 cells assessed as reduction in cell viability after 48 hrs by Alamar Blue assay; format: cell-based
[8] = Drug metabolism in ICR mouse liver microsomes assessed as ) 6-(cyclobutoxy)-4-[(R)-hydroxy-[(1S,2S,4S,5Z)-5-(2-hydroxyethylidene)quinuclidin-2-yl]methyl]-1H-quinolin-2-one metabolite formation at 10 uM preincubated with NADPH for 10 mins by LC-MS/MS analysis; format: ADME, Microsome
[9] = Oral bioavailability in ICR mouse at 25 mg/kg via bolus administration by LC-MS/MS analysis; format: ADME, organism-based; conditions: in vivo
How it was run: (§3)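 Male ICR mice, single oral bolus at 25 mg/kg. Serum concentration-time profiles (n = 3) analysed by noncompartmental analysis.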

[10] = Cmax in ICR mouse at 25 mg/kg, po via bolus administration by LC-MS/MS analysis; format: ADME, organism-based; parameters: dose 25 mg/kg, route oral; conditions: in vivo; how it was run: as §1
[11] = Tmax in ICR mouse at 25 mg/kg, po via bolus administration by LC-MS/MS analysis; format: ADME, organism-based; conditions: in vivo; how it was run: as §3
[12] = Elimination half life in ICR mouse at 25 mg/kg, po via bolus administration by LC-MS/MS analysis; format: ADME, organism-based; conditions: in vivo, read-out: beta t1/2 (converted); how it was run: as §1
[13] = Drug metabolism in ICR mouse liver microsomes assessed as [6-(cyclobutoxy)-4-quinolyl]-[(1S,2S,4S,5Z)-5-(2-hydroxyethylidene)quinuclidin-2-yl]methanone metabolite formation at 10 uM preincubated with NADPH for 10 mins by LC-MS/MS analysis; format: ADME, Microsome
[14] = Drug level in ICR mouse liver microsomes treated with 6-Cyclobutoxy-(R)-4-[((1S,2S,4S,5E)-5-ethylidene-1-azabicyclo[2.2.2]octan-2-yl)hydroxymethyl]quinoline at 10 uM preincubated with NADPH for 10 mins and measured after 90 mins by LC-MS/MS analysis; format: ADME, Microsome; conditions: 1.5 h
[15] = Drug metabolism in ICR mouse liver microsomes assessed as (2S,3S,4S,5R,6R)-6-[[4-[(R)-[(1S,2S,4S,5Z)-5-ethylidenequinuclidin-2-yl]-hydroxy-methyl]-6-quinolyl]oxy]-3,4,5-trihydroxy-tetrahydropyran-2-carboxylic acid metabolite formation at 10 uM preincubated with NADPH for 10 mins by LC-MS/MS analysis; format: ADME, Microsome
[16] = Drug metabolism in ICR mouse liver microsomes at 10 uM preincubated with NADPH for 10 mins and measured after 60 mins by LC-MS/MS analysis; format: ADME, Microsome; conditions: read-out: Drug metabolism
Streptococcus pneumoniae [17] = assay: Antibacterial activity against Streptococcus pneumoniae D39 after 20 hrs by CLSI-based microdilution method; format: functional; conditions: D39, 20 h
[18] = Volume of distribution at steady state in ICR mouse at 2.5 mg/kg, iv by LC-MS/MS analysis; format: ADME, organism-based; conditions: in vivo, read-out: Vdss; how it was run: as §2
[19] = Clearance in ICR mouse at 2.5 mg/kg, iv by LC-MS/MS analysis; format: ADME, organism-based; conditions: in vivo; how it was run: as §1
[20] = Drug metabolism in ICR mouse liver microsomes assessed as [(1S,2S,4S,5Z)-5-ethylidenequinuclidin-2-yl]-(6-hydroxy-4-quinolyl)methanone metabolite formation at 10 uM preincubated with NADPH for 10 mins by LC-MS/MS analysis; format: ADME, Microsome
[21] = system: Streptococcus pneumoniae D39; assay: Inhibition of wild-type Streptococcus pneumoniae D39 ATP synthase atpE assessed as intracellular pH at 10 uM measured at 5 mins intervals by pH-sensitive GFP-based fluorescence assay (reference value: 7.34 +/- 0.04); format: cell-based
How it was run: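 S. pneumoniae D39 WT and isogenic atpE G142C or G145A mutants carry a plasmid-borne ratiometric pH-sensitive GFP biosensor. Cells are in PBS pH 7.2 with 10 mM glucose and are treated with compound, DMSO (0.5% v/v) or CCCP (10 µM). Intracellular pH is read immediately and at 5-min intervals. Two independent experiments, each in triplicate.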

[22] = Mitochondrial toxicity in human HepG2 cells assessed as reduction in cell viability after 24 hrs in presence of galactose by CellTiter-Glo assay; format: cell-based
How it was run: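 HepG2 cells are grown in DMEM supplemented with 10 mM galactose or 10 mM glucose and treated for 24 h. Viability is read by CellTiter-Glo luminescence. The CC90 is the concentration inhibiting 90% of cell viability, taken from dose–response curves. Oligomycin and tamoxifen serve as controls.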

Streptococcus pneumoniae [23] = assay: Antibacterial activity against amoxicillin/penicillin/chloramphenicol/erythromycin/meropenem/cefotaxime-resistant Streptococcus pneumoniae TH2582 (19A) after 20 hrs by CLSI-based microdilution method; format: functional
Streptococcus pneumoniae [24] = assay: Antibacterial activity against amoxicillin/penicillin/cefotaxime/erythromycin/tetracycline-resistant Streptococcus pneumoniae TH2784 (19F) after 20 hrs by CLSI-based microdilution method; format: functional
Streptococcus pneumoniae [25] = assay: Bactericidal activity against Streptococcus pneumoniae D39 after 24 hrs; format: functional; conditions: D39, 24 h
Streptococcus pneumoniae [26] = assay: Antibacterial activity against amoxicillin/penicillin/erythromycin/ertapenem/moxifloxacin/cefotaxime-resistant Streptococcus pneumoniae TH2889 (6B) after 20 hrs by CLSI-based microdilution method; format: functional
[27] = Mitochondrial toxicity in human HepG2 cells assessed as reduction in cell viability after 24 hrs in presence of glucose by CellTiter-Glo assay; format: cell-based
How it was run: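 HepG2 cells grown in DMEM with 10 mM glucose, treated 24 h; viability read by CellTiter-Glo luminescence. Value is the concentration giving 90% loss of viability (CC90) from dose-response curves, top concentration 300 µM.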

Staphylococcus aureus = assay: Antibacterial activity against Staphylococcus aureus; format: functional
[28] = Protein binding in plasma (unknown origin); format: ADME, cell-free; conditions: read-out: PPB
[29] = system: Staphylococcus epidermidis; assay: Antibacterial activity against Staphylococcus epidermidis; format: functional
[30] = Cmax in human; format: ADME
Streptococcus pneumoniae [31] = assay: Antibacterial activity against Streptococcus pneumoniae; format: functional
How it was run: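 MIC read per CLSI guidelines as the lowest concentration giving complete inhibition of visible growth. The main screen used strain D39. A further panel covered drug-sensitive, multidrug-resistant and optochin-resistant strains, including R6 carrying atpE point mutations G142C or G145A made by a PCR-based approach.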

[32] = Elimination half life in human
Enterococcus faecalis = assay: Antibacterial activity against Enterococcus faecalis; format: functional
Enterococcus faecium = assay: Antibacterial activity against Enterococcus faecium; format: functional
Streptococcus pyogenes = assay: Antibacterial activity against Streptococcus pyogenes; format: functional
Streptococcus pneumoniae [33] = assay: Antibacterial activity against Streptococcus pneumoniae R6 after 20 hrs by CLSI-based microdilution method; format: functional; conditions: R6, 20 h
Streptococcus pneumoniae [34] = assay: Antibacterial activity against penicillin/erythromycin/meropenem/tetracycline-resistant Streptococcus pneumoniae TH2863 (19F) after 20 hrs by CLSI-based microdilution method; format: functional
Streptococcus pneumoniae [35] = assay: Antibacterial activity against optochin-resistant Streptococcus pneumoniae R6 expressing atpE G142C mutant after 20 hrs by CLSI-based microdilution method; format: functional; conditions: R6, 20 h
Streptococcus pneumoniae [36] = assay: Antibacterial activity against optochin-resistant Streptococcus pneumoniae R6 expressing atpE G145A mutant after 20 hrs by CLSI-based microdilution method; format: functional; conditions: R6, 20 h

SMILES | AUC(0-t) [1] | Cmax [2] | Tmax [3] | half-life [5] | AUC(0-t) [6] | CC50 at 48 h [7] | bioavailability [9] | Cmax [10] | Tmax [11] | half-life [12] | metabolised at 1 h, 10 µM [16] | MIC (Streptococcus pneumoniae [17]) | Vd [18] | clearance [19] | CC90 at 24 h [22] | CC90 at 24 h [27] | other results
C/C=C1\C[N@]2CC[C@H]1C[C@H]2[C@H](O)c1ccnc2ccc(OC3CCC3)cc12 | 319 ng·h/mL | 521 ng/mL | 1.98 min | 25.2 min | 235 ng·h/mL | 59 µM | 13.6% | 207 ng/mL | 15 min | 41.4 min | 99.8% | 1.4 µM (≈ 0.51 µg/mL) | 6.3 L/kg | 172 mL/min/kg |  |  | Drug uptake [4]: Active; Drug metabolism [8]: Metabolite_Detected; Drug metabolism [13]: Metabolite_Detected; Drug uptake [14]: Active; Drug metabolism [15]: Metabolite_Detected; Drug metabolism [20]: Metabolite_Detected
N#CC(C#N)=NNc1cccc(Cl)c1 |  |  |  |  |  |  |  |  |  |  |  |  |  |  |  |  | pH [21]: 5.43
C/C=C1/CN2CC[C@H]1C[C@H]2[C@H](O)c1ccnc2ccc(O)cc12 | 442 ng·h/mL | 511 ng/mL | 1.98 min | 67.2 min | 190 ng·h/mL | > 100 µM | 23.3% | 619 ng/mL | 4.98 min | 54.6 min | 89% | 52 µM (≈ 16.1 µg/mL) | 20 L/kg | 207 mL/min/kg | 300 µM | > 300 µM | MIC (Streptococcus pneumoniae [23]): 64 µg/mL (≈ 206 µM); MIC (Streptococcus pneumoniae [24]): 4 µg/mL (≈ 12.9 µM); MBC (Streptococcus pneumoniae [25]): 16 µg/mL (≈ 51.5 µM); MIC (Streptococcus pneumoniae [26]): 128 µg/mL (≈ 412 µM)
O[C@@H](c1cc(C(F)(F)F)nc2c(C(F)(F)F)cccc12)[C@H]1CCCCN1 [(S,R)-MEFLOQUINE] |  |  |  |  |  |  |  |  |  |  |  |  |  |  |  |  | MIC (Staphylococcus aureus): 16 µg/mL (≈ 42.3 µM); fraction unbound [28]: < 0.02; MIC [29]: 16 µg/mL (≈ 42.3 µM); Cmax [30]: 50 ng/mL; MIC (Streptococcus pneumoniae [31]): 0.4 to 0.8 µg/mL (≈ 1.06 to 2.11 µM); half-life [32]: 20 days; MIC (Enterococcus faecalis): 16 µg/mL (≈ 42.3 µM)
OC(c1cc(C2C[C@H]3CC[C@@H]2CC3)nc2c(Cl)c(Cl)ccc12)C1CCCCN1 (stereo partly drawn) |  |  |  |  |  |  |  |  |  |  |  |  |  |  |  |  | MIC (Staphylococcus aureus): 1.5 to 6.3 µg/mL (≈ 3.58 to 15 µM); MIC (Enterococcus faecium): 1.5 to 6.3 µg/mL (≈ 3.58 to 15 µM); MIC [29]: 1.5 to 6.3 µg/mL (≈ 3.58 to 15 µM); MIC (Streptococcus pyogenes): 1.5 to 6.3 µg/mL (≈ 3.58 to 15 µM); MIC (Streptococcus pneumoniae [31]): 0.08 to 1.25 µg/mL (≈ 0.191 to 2.98 µM); MIC (Enterococcus faecalis): 1.5 to 6.3 µg/mL (≈ 3.58 to 15 µM)
CCOc1ccc2nccc([C@@H](O)[C@@H]3C[C@@H]4CCN3C[C@@H]4CC)c2c1 [ETHYLHYDROCUPREINE] | 1570 ng·h/mL | 375 ng/mL | 1.98 min | 31.8 min | 144 ng·h/mL | > 100 µM | 109% | 639 ng/mL | 30 min | 60 min | 87% | 6 to 12 µM (≈ 2.04 to 4.09 µg/mL) | 12.7 L/kg | 274 mL/min/kg | 300 µM | 300 µM | MIC (Streptococcus pneumoniae [23]): 2 µg/mL (≈ 5.87 µM); MIC (Streptococcus pneumoniae [24]): 2 µg/mL (≈ 5.87 µM); MBC (Streptococcus pneumoniae [25]): 4 µg/mL (≈ 11.7 µM); MIC (Streptococcus pneumoniae [33]): 2 µg/mL (≈ 5.87 µM); MIC (Streptococcus pneumoniae [34]): 4 to 8 µg/mL (≈ 11.7 to 23.5 µM); MIC (Streptococcus pneumoniae [35]): 64 µg/mL (≈ 188 µM); MIC (Streptococcus pneumoniae [36]): 16 µg/mL (≈ 47 µM); MIC (Streptococcus pneumoniae [26]): 2 µg/mL (≈ 5.87 µM)
C/C=C1/C[N@]2CC[C@H]1C[C@H]2[C@H](O)c1ccnc2ccc(OC3CCC3)cc12 | 368 ng·h/mL | 399 ng/mL | 1.98 min | 26.4 min | 175 ng·h/mL | 65 µM | 21% | 331 ng/mL | 4.98 min | 42 min |  | 0.7 µM (≈ 0.255 µg/mL) | 8.8 L/kg | 230 mL/min/kg |  |  | 
